Test results from ChEMBL document CHEMBL4270592, “8-Aryl-6-chloro-3-nitro-2-(phenylsulfonylmethyl)imidazo[1,2-a]pyridines as potent antitrypanosomatid molecules bioactivated by type 1 nitroreductases” (Eur J Med Chem, 2018).

What was measured:
Leishmania infantum = assay: Antileishmanial activity against axenic amastigote stage of Leishmania infantum assessed as inhibition of parasite metabolic activity after 48 hrs by luciferase reporter gene based luminescence assay; type: functional, organism-based
How it was run: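 L. infantum promastigotes in log phase switched to RPMI 1640 pH 5.4 for 24 h at 24 °C, then 24 h at 37 °C to give axenic amastigotes. Seeded at 2.106 parasites/mL with compounds in DMSO (final <0.5% v/v), in duplicate, 48 h at 37 °C. Wells checked for precipitate, luciferase luminescence read, IC50 by non-linear regression as mean.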

HepG2 = assay: Cytotoxicity against human HepG2 cells assessed as reduction in cell viability after 72 hrs by MTT assay; type: cell-based; settings: hepg2, 72 h
How it was run: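 HepG2 cells in RPMI with 10% FCS, L-glutamine and penicillin/streptomycin, 37 °C, 6% CO2. After 24 h, compounds in DMSO (final <0.5% v/v) added for 72 h, in duplicate. Precipitate checked, MTT (0.5 mg/mL) 2 h, formazan dissolved in DMSO, A570 with 630 nm reference. Viability as % of untreated control; CC50 from dose-response curve; doxorubicin positive control.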

[1] = Selectivity index, ratio of CC50 for human HepG2 cells to IC50 for axenic amastigote stage of Leishmania infantum; type: toxicity; settings: read-out: Ratio CC50/IC50
[2] = test system: Trypanosoma brucei brucei; assay: Antitrypanosomal activity against trypomastigote stage of Trypanosoma brucei brucei AnTat 1.9 assessed as decrease in parasite viability after 69 hrs by Alamar blue assay; type: functional, organism-based; settings: AnTat 1.9, 69 h
How it was run: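 AnTat 1.9 in MEM with Earle's salts plus 0.5 mM mercaptoethanol, 1.5 mM L-cysteine, 0.05 mM bathocuproine sulfate and 20% heat-inactivated horse serum, 37 °C, 5% CO2. Seeded 2000 parasites/100 µL with compounds in DMSO, in duplicate, 69 h, then Alamar Blue for 5 h.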

[3] = Selectivity index, ratio of CC50 for human HepG2 cells to IC50 for trypomastigote stage of Trypanosoma brucei brucei AnTat 1.9; type: toxicity; settings: read-out: Ratio CC50/IC50
Leishmania donovani [4] = assay: Antileishmanial activity against promastigote stage of Leishmania donovani MHOM/IN/00/DEVI assessed as inhibition of parasite metabolic activity after 72 hrs by MTT assay; type: functional, organism-based
How it was run: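 MHOM/IN/00/DEVI log-phase promastigotes in Schneider's medium with 20% FCS, 2 mM L-glutamine and antibiotics. Seeded at 10⁶ parasites/mL with compounds in DMSO (final <0.5% v/v), in duplicate, 72 h at 27 °C. MTT added for 4 h, stopped with 50% isopropanol–10% SDS, A570 read. IC50 by nonlinear regression, mean of three independent experiments.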

[5] = (§1) Cytotoxicity against human THP1 cells assessed as reduction in cell viability after 72 hrs by MTT assay; type: cell-based, THP-1; settings: THP1 cells
How it was run: (§2)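 THP1 cells in complete RPMI with PMA (final 50 ng/mL) at 10⁶ cells/mL, differentiated 48 h. Compounds in DMSO (final <0.5% v/v) then added for 72 h at 37 °C. MTT (0.5 mg/mL in FCS-free medium) 2 h, formazan dissolved in DMSO, A570 with 630 nm reference. Viability as % of untreated control; CC50 from dose-response curve; doxorubicin positive control.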

[6] = Electrochemical behavior of the compound assessed as redox potential corrected toward normal hydrogen electrode by cyclic voltammetry; type: physicochemical
THP-1 = assay: as §1; type: cell-based; settings: thp-1, 72 h; how it was run: as §2
[7] = Selectivity index, ratio of CC50 for human HepG2 cells to IC50 for promastigote stage of Leishmania donovani MHOM/IN/00/DEVI; type: toxicity; settings: read-out: Ratio CC50/IC50
Leishmania donovani [8] = assay: Antileishmanial activity against intramacrophage amastigote stage of Leishmania donovani infected in human THP1 cells after 120 hrs by Giemsa staining based microscopy; type: functional, organism-based; settings: THP-1, 120 h
How it was run: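 THP-1 cells differentiated with PMA (final 50 ng/mL) for 48 h at 37 °C, 6% CO2. Infected 10:1 with L. donovani promastigotes acidified 24 h at 27 °C in Schneider 20% FCS pH 5.4. After 24 h, compounds added in duplicate (DMSO <0.5% v/v) for 120 h.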

[9] = Selectivity index, ratio of CC50 for human HepG2 cells to IC50 for intramacrophage amastigote stage of Leishmania donovani infected in human THP1 cells; type: toxicity, cell-based; settings: read-out: Ratio CC50/IC50
Leishmania donovani [10] = assay: Antileishmanial activity against wild type promastigote stage of Leishmania donovani MHOM/SD/62/1S-CL2D LdBOB after 72 hrs by resazurin dye based assay; type: functional, organism-based
How it was run: (§3)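 Clonal L. donovani LdBOB promastigotes grown at 26 °C in modified M199. NTR1 and NTR2 overexpressers kept in nourseothricin 100 µg/mL. Triplicate 10 mL cultures seeded at 5×10^4 parasites/mL with drug for 72 h. Aliquots received 50 µM resazurin, read by fluorescence (ex 528/em 590 nm) after 4 h. Background-corrected 2-parameter fit gave EC50; at least two repeats, mean ± SD.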

[11] = Substrate activity at recombinant type-1 nitroreductase in promastigote stage of Leishmania donovani MHOM/SD/62/1S-CL2D LdBOB assessed as inhibition of parasite growth after 72 hrs by resazurin dye based assay; how it was run: as §3
[12] = Substrate activity at recombinant nitroreductase 2 in promastigote stage of Leishmania donovani MHOM/SD/62/1S-CL2D LdBOB assessed as inhibition of parasite growth after 72 hrs by resazurin dye based assay; how it was run: as §3
[13] = test system: Trypanosoma brucei brucei; assay: […] activity against wild type bloodstream form of Trypanosoma brucei brucei S427 after 72 hrs; type: functional, organism-based; settings: S427, 72 h
How it was run: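 Bloodstream-form T. brucei single marker S427 (T7RPOL TETR NEO) cultured at 37 °C in HMI9-T with 2.5 µg/mL G418. NTR1-overexpressing line kept in 2.5 µg/mL phleomycin and induced with 1 µg/mL tetracycline 48 h before the assay. Triplicate cultures seeded at 1×10^5 cells/mL with inhibitor; cell densities counted after 72 h to give EC50.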

[14] = test system: Trypanosoma brucei brucei; assay: Selectivity ratio of IC50 for wild type bloodstream form of Trypanosoma brucei brucei S427 to substrate activity at recombinant type-1 nitroreductase in bloodstream form of Trypanosoma brucei brucei S427
How it was run: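 Bloodstream-form single-marker S427 grown at 37 °C in HMI9-T with 2.5 µg/mL G418. The NTR1-overexpressing line was also given 2.5 µg/mL phleomycin and induced with 1 µg/mL tetracycline 48 h before assay. Triplicate cultures seeded at 1×10^5 cells/mL with inhibitor; cell densities determined after 72 h to give EC50 for wild-type and NTR1 lines.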

## O=[N+]([O-])c1c(CS(=O)(=O)c2ccccc2)nc2c(-c3cccc(F)c3)cc(Cl)cn12
Leishmania infantum
  IC50: 1700 nM
HepG2
  CC50: > 12500 nM
[1]
  selectivity ratio: > 7.4
[2]
  IC50: 200 nM
[3]
  selectivity ratio: > 62.5

## C[C@@H]1[C@H](O)[C@@H](C)/C=C/C=C/C=C/C=C/C=C/C=C/C=C/[C@H](O[C@@H]2O[C@H](C)[C@@H](O)[C@H](N)[C@@H]2O)C[C@@H]2O[C@](O)(C[C@@H](O)C[C@@H](O)[C@H](O)CC[C@@H](O)C[C@@H](O)CC(=O)O[C@H]1C)C[C@H](O)[C@H]2C(=O)O [AMPHOTERICIN B]
Leishmania donovani [4]
  IC50: 70 nM
[5]
  CC50 at 72 h: > 62500 nM

## O=[N+]([O-])c1c(CS(=O)(=O)c2ccccc2)nc2c(-c3ccccc3F)cc(Cl)cn12
HepG2
  CC50: > 3900 nM

## O=[N+]([O-])c1c(CS(=O)(=O)c2ccccc2)nc2c(Br)cc(Cl)cn12
[6]
  Activity: -0.65 V

## O=[N+]([O-])c1c(CS(=O)(=O)c2ccccc2)nc2c(-c3cccnc3)cc(Cl)cn12
Leishmania infantum
  IC50: 2000 nM
HepG2
  CC50: > 31300 nM
[1]
  selectivity ratio: > 15.7
[2]
  IC50: 230 nM
[3]
  selectivity ratio: > 136

## COc1ccc(-c2cc(Cl)cn3c([N+](=O)[O-])c(CS(=O)(=O)c4ccccc4)nc23)cc1
HepG2
  CC50: > 3900 nM

## O=[N+]([O-])c1c(CS(=O)(=O)c2ccccc2)nc2c(-c3ccc(F)cc3)cc(Cl)cn12
Leishmania infantum
  IC50: 1300 nM
HepG2
  CC50: > 15600 nM
[1]
  selectivity ratio: > 12
[2]
  IC50: 310 nM
[3]
  selectivity ratio: > 50.3

## O=[N+]([O-])c1c(CS(=O)(=O)c2ccccc2)nc2c(-c3ccc(C(F)(F)F)cc3)cc(Cl)cn12
HepG2
  CC50: > 3900 nM

## CCCCCCCCCCCCCCCCOP(=O)([O-])OCC[N+](C)(C)C [MILTEFOSINE]
THP-1
  CC50: > 40000 nM

## O=[N+]([O-])c1c(CS(=O)(=O)c2ccccc2)nc2c(-c3ccc(Cl)cc3)cc(Cl)cn12
HepG2
  CC50: > 3900 nM

## O=[N+]([O-])c1c(CS(=O)(=O)c2ccccc2)nc2c(-c3ccco3)cc(Cl)cn12
HepG2
  CC50: > 3900 nM

## O=[N+]([O-])c1c(CS(=O)(=O)c2ccccc2)nc2c(Br)cc(Br)cn12
Leishmania infantum
  IC50: 4400 nM
HepG2
  CC50: > 31000 nM
[1]
  selectivity ratio: > 7.1
[2]
  IC50: 2900 nM
[3]
  selectivity ratio: > 10.7
[7]
  selectivity ratio: > 17.2
Leishmania donovani [8]
  IC50: 5500 nM
[9]
  selectivity ratio: > 5.6
THP-1
  CC50: > 25000 nM
Leishmania donovani [10]
  IC50: 1900 nM
[11]
  IC50: 70 nM
[12]
  IC50: 3000 nM
[6]
  Activity: -0.59 V

## O=[N+]([O-])c1c(CS(=O)(=O)c2ccccc2)nc2c(-c3cccc(C(F)(F)F)c3)cc(Cl)cn12
Leishmania infantum
  IC50: 1100 nM
HepG2
  CC50: > 12500 nM
[1]
  selectivity ratio: > 11.4
[2]
  IC50: 40 nM
[3]
  selectivity ratio: > 312
[13]
  IC50: 90 nM
[14]
  Ratio IC50: 2
[6]
  Activity: -0.67 V

## CCN(CC)c1ccc(-c2cc(Cl)cn3c([N+](=O)[O-])c(CS(=O)(=O)c4ccccc4)nc23)cc1
Leishmania infantum
  IC50: 2500 nM
HepG2
  CC50: > 15600 nM
[1]
  selectivity ratio: > 6.2
[2]
  IC50: 430 nM
[3]
  selectivity ratio: > 36.3

## O=[N+]([O-])c1c(CS(=O)(=O)c2ccccc2)nc2c(-c3ccccc3C(F)(F)F)cc(Cl)cn12
Leishmania infantum
  IC50: 1600 nM
HepG2
  CC50: 22700 nM
[1]
  selectivity ratio: 14.2
[2]
  IC50: 70 nM
[3]
  selectivity ratio: 324

## O=[N+]([O-])c1c(CS(=O)(=O)c2ccccc2)nc2c(-c3ccc(CO)cc3)cc(Cl)cn12
Leishmania infantum
  IC50: 1500 nM
HepG2
  CC50: 13100 nM
[1]
  selectivity ratio: 8.7
[2]
  IC50: 90 nM
[3]
  selectivity ratio: 146

## NCCC[C@](N)(C(=O)O)C(F)F [EFLORNITHINE, (S)-]
HepG2
  CC50: > 100000 nM
[2]
  IC50: 13300 nM
[3]
  selectivity ratio: > 7.5

## O=[N+]([O-])c1c(CS(=O)(=O)c2ccccc2)nc2c(-c3ccccc3)cc(Cl)cn12
Leishmania infantum
  IC50: 1600 nM
HepG2
  CC50: > 15600 nM
[1]
  selectivity ratio: > 10
[2]
  IC50: 610 nM
[3]
  selectivity ratio: > 25.6
[6]
  Activity: -0.69 V

## O=[N+]([O-])c1c(CS(=O)(=O)c2ccccc2)nc2c(-c3ccc(O)cc3)cc(Cl)cn12
Leishmania infantum
  IC50: 3000 nM
HepG2
  CC50: > 12500 nM
[1]
  selectivity ratio: > 4.2
[2]
  IC50: 410 nM
[3]
  selectivity ratio: > 30.5

## O=[N+]([O-])c1c(CS(=O)(=O)c2ccccc2)nc2c(-c3cccs3)cc(Cl)cn12
HepG2
  CC50: > 3900 nM

## N#Cc1ccc(-c2cc(Cl)cn3c([N+](=O)[O-])c(CS(=O)(=O)c4ccccc4)nc23)cc1
HepG2
  CC50: > 3900 nM

## O=Cc1ccc(-c2cc(Cl)cn3c([N+](=O)[O-])c(CS(=O)(=O)c4ccccc4)nc23)cc1
Leishmania infantum
  IC50: 3800 nM
HepG2
  CC50: > 31200 nM
[1]
  selectivity ratio: > 8.2
[2]
  IC50: 80 nM
[3]
  selectivity ratio: > 390

## O=[N+]([O-])c1c(CS(=O)(=O)c2ccccc2)nc2c(-c3ccc(F)cc3F)cc(Cl)cn12
HepG2
  CC50: > 7800 nM

## COc1cccc2c1C(=O)c1c(O)c3c(c(O)c1C2=O)C[C@@](O)(C(=O)CO)C[C@@H]3O[C@H]1C[C@H](N)[C@H](O)[C@H](C)O1 [DOXORUBICIN]
THP-1
  CC50: 1400 nM

## Cc1ccc(C(=O)Nc2ccc(S(=O)(=O)O)c3cc(S(=O)(=O)O)cc(S(=O)(=O)O)c23)cc1NC(=O)c1cccc(NC(=O)Nc2cccc(C(=O)Nc3cc(C(=O)Nc4ccc(S(=O)(=O)O)c5cc(S(=O)(=O)O)cc(S(=O)(=O)O)c45)ccc3C)c2)c1 [SURAMIN]
HepG2
  CC50: > 100000 nM
